Bioassay records (PubChem)
GASC1 inh – inhibitors of GASC-1 (KDM4C) histone demethylase, primary screen, biochemical, single concentration HTS; Lysine-specific demethylase 4C (Homo sapiens), Q9H3R0; GST-KDM4C 2-372, H3K9me3 peptide, LANCE TR-FRET; AID 720574, 2013; 96,000 compounds, 0.15% hits; inhibition, % at 12.5 µM;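 active = mean replicate inhibition above about 25%, with at least 55% of replicates also reaching it, limit read from the data, passing the limit was not always enough; inconclusive = only one of those two conditions met; inactive = neither condition met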
Target sequence (Q9H3R0 2-372 limits assumed): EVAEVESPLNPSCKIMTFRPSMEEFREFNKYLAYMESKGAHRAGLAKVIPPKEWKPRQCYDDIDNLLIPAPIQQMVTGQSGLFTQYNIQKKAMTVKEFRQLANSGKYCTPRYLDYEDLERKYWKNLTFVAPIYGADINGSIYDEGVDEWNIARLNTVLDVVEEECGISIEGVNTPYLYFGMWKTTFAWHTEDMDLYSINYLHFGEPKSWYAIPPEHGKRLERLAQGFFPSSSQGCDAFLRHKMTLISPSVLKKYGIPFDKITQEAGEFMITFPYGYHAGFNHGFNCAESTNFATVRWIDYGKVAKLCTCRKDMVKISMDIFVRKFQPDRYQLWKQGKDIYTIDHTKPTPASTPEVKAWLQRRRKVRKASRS
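System: N-terminal GST-fused human GASC-1 (KDM4C) fragment, residues 2-372 / Amount: 10 nM GST-KDM4C in enzyme reaction / Also added: H3K9me3 peptide with Fe(II)/2OG / Times: 30 min demethylation and 1 h detection at room temperature / Signal: LANCE TR-FRET / Read-out basis: Fall in 671/618 emission ratio as inhibition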
IDH1 R132H inh – inhibitors of IDH1 R132H reductase, primary screen, biochemical, plate reader, single point; Isocitrate dehydrogenase [NADP] cytoplasmic (Homo sapiens), O75874; diaphorase/resazurin fluorescence, 60 min; inhibition, % at 10 µM; 70,000 compounds, 0.18% hits; AID 624101, 2012; in the data active = inhibition above about 34%; inconclusive = no clear call, values can overlap the other calls; inactive = below about 11%
Target sequence (O75874 whole entry R132H): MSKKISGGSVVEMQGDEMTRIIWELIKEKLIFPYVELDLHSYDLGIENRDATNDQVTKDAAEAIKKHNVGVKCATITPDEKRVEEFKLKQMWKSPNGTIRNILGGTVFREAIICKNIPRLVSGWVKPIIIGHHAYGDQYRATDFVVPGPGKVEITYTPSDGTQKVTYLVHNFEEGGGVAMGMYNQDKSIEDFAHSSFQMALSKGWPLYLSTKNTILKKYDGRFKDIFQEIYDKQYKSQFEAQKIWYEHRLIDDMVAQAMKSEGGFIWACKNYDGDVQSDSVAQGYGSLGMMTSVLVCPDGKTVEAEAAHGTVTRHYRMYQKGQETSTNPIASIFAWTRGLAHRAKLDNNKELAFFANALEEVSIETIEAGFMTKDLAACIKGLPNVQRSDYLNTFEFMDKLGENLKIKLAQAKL
T cruzi growth-1 – T. cruzi intracellular proliferation inhibitors, primary screen, cell-based, beta-gal Tulahuen parasites, NIH3T3 host, luminescence; T. cruzi beta-gal in NIH3T3, GalScreen luminescence, 90 h; inhibition, % at 8.34 µM; 77,000 compounds, 5.9% hits;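 active = mean inhibition above about 93%, with at least 55% of replicates each passing it, limit read from the data, passing the limit was not always enough; inconclusive = only one of those two conditions holds; inactive = neither condition holds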
Pf Dd2 growth – P. falciparum Dd2 growth inhibitors, primary screen, SYBR Green fluorescence, single dose replicates; AID 1159554, 2015; activity change, % at 10 µM; 94,000 compounds, 2.3% hits; 72 h; hits give low values; in the data active = activity change below about -80%; inconclusive = no clear call, values can overlap the other calls
T cruzi growth-2 – T. cruzi intracellular proliferation inhibitors, confirmation, cell-based, NIH3T3 host, beta-gal parasite, luminescence, cherry-pick. shares compounds with T cruzi growth-1. 5,600 compounds, 72% hits. T. cruzi beta-gal in NIH3T3, GalScreen luminescence, 90 h. inhibition, % at 8.35 µM. AID 651739, 2012;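 active = mean replicate inhibition above about 95% and at least 55% of replicates individually reaching it, limit read from the data; inconclusive = only one of the two criteria is met; inactive = neither criterion is met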
T cruzi growth-3 – inhibitors of intracellular T. cruzi replication, confirmation, NIH3T3 host cells, beta-gal parasites, cherry-pick, set 2; shares compounds with T cruzi growth-1; T. cruzi beta-gal in NIH3T3, GalScreen luminescence, 90 h; inhibition, % at 2.09 µM; 5,600 compounds, 21% hits; AID 651740, 2012;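 active = mean inhibition above about 95%, with at least 55% of replicates also reaching it, limit read from the data; inconclusive = meets just one of the two conditions; inactive = meets neither condition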
NIH3T3 tox – cytotoxicity in mouse NIH/3T3 fibroblasts, confirmation, cytotoxicity control for T. cruzi proliferation inhibitor project, cell-based, cherry-pick, single point | cytotoxicity (signal decrease), % at 8.35 µM | AID 651742, 2012 | 5,600 compounds, 14% hits | NIH/3T3 viability, CellTiter-Glo ATP luminescence, 90 h | shares compounds with T cruzi growth-1;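 active = mean signal decrease across replicates above about 35% based on untreated-well scatter, with enough replicates individually passing, limit read from the data; inconclusive = no rule stated though some were filed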
3T3 cytotox 2 – NIH/3T3 fibroblast cytotoxicity, confirmation, cytotoxicity control, cell-based, cherry-pick, single point, set 2; shares compounds with T cruzi growth-1; NIH/3T3 viability, CellTiter-Glo ATP luminescence, 90 h; inhibition, % at 24.9 µM; 5,600 compounds, 56% hits; AID 651744, 2012;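 active = mean loss of cell viability signal at or above a set limit, and enough replicates individually reaching it; inconclusive = meets only the mean limit or only the replicate share; inactive = meets neither condition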
Each line names hits and unclear results; the compound was inactive in the other large screens (follow-up assays come after a bar, where shown); ! = not confirmed by another sample. Only some compounds are listed: those with a hit (about 5.9% of all), similar ones and a draw of the others.

C[C@H](CO)N1C[C@H](C)[C@@H](CN(C)Cc2cccc(F)c2)Oc2ncc(-c3ccccc3F)cc2C1=O	none (no result: T cruzi growth-1)
C[C@@H]1CN([C@@H](C)CO)S(=O)(=O)c2ccc(C#CC3CCCCC3)cc2O[C@H]1CN(C)C	T cruzi growth-1 118 | T cruzi growth-2 104 | T cruzi growth-3 101 | NIH3T3 tox 38 | 3T3 cytotox 2 104
Cc1ccc(-c2ccc([C@@H]3[C@H]4CN(S(=O)(=O)c5cccc(C)c5)CCCCN4[C@H]3CO)cc2)cc1	T cruzi growth-1 inconclusive (no result: GASC1 inh, IDH1 R132H inh) | T cruzi growth-2 104 | T cruzi growth-3 inactive | NIH3T3 tox inactive | 3T3 cytotox 2 46
N#C[C@@H]1[C@@H](c2ccc(C#Cc3cccc(F)c3)cc2)[C@H](CO)N1C(=O)C1CCC1	T cruzi growth-1 99 (no result: IDH1 R132H inh) | T cruzi growth-2 104 | T cruzi growth-3 105 | NIH3T3 tox inactive | 3T3 cytotox 2 inactive
CNC[C@@H]1OCCCC[C@H](C)Oc2ccc(NS(=O)(=O)c3cn(C)cn3)cc2C(=O)N([C@H](C)CO)C[C@@H]1C	none
C[C@@H]1CN([C@@H](C)CO)C(=O)Cc2cc(NC(=O)c3ccncc3)ccc2O[C@H]1CN(C)C(=O)Nc1cccc2ccccc12	none
CCCC#Cc1ccc([C@H]2[C@@H](CO)N3CCCCN(Cc4cccnc4)C[C@@H]23)cc1	T cruzi growth-1 110 (no result: IDH1 R132H inh) | T cruzi growth-2 101 | T cruzi growth-3 inactive | NIH3T3 tox 43 | 3T3 cytotox 2 78
COc1ccccc1CNC(=O)C[C@@H]1C[C@@H]2c3cc(NC(=O)NC4CCCC4)ccc3O[C@@H]2[C@@H](CO)O1	T cruzi growth-1 111.3 | T cruzi growth-2 inactive | T cruzi growth-3 inactive | NIH3T3 tox inactive | 3T3 cytotox 2 inactive
COc1ccc(NC(=O)Nc2ccc3c(c2)C(=O)N([C@H](C)CO)C[C@H](C)[C@H](CN(C)S(=O)(=O)c2ccc(F)cc2)OCCCC[C@H](C)O3)cc1	T cruzi growth-1 inconclusive (no result: IDH1 R132H inh) | T cruzi growth-2 102.6 | T cruzi growth-3 inactive | NIH3T3 tox inactive | 3T3 cytotox 2 inactive
C[C@H]1CN([C@@H](C)CO)C(=O)c2cccc(NC(=O)CCCCCC(=O)Nc3ccccc3N)c2O[C@@H]1CN(C)C(=O)Nc1ccc(F)cc1	none (no result: T cruzi growth-1)
C[C@@H]1CN([C@H](C)CO)C(=O)c2cc(NC(=O)Nc3ccc4c(c3)OCO4)ccc2O[C@@H](C)CCCCO[C@H]1CN(C)S(=O)(=O)c1ccc(F)cc1	none (no result: IDH1 R132H inh)
C[C@@H]1CN([C@@H](C)CO)C(=O)Cc2cc(NC(=O)Cn3cnnn3)ccc2O[C@@H]1CN(C)C(=O)Nc1ccc(F)cc1	none
Cc1ccccc1-c1cnc2c(c1)C(=O)N([C@H](C)CO)C[C@H](C)[C@@H](CN(C)C(=O)CN(C)C)O2	none
C[C@@H]1CN([C@H](C)CO)C(=O)c2cc(NS(=O)(=O)c3ccc(Cl)cc3)ccc2O[C@H]1CN(C)Cc1ccc2c(c1)OCO2	none
O=C(C[C@@H]1CC[C@@H]2[C@H](COC[C@@H](O)CN2C(=O)Nc2cccc(Cl)c2)O1)NCc1ccccc1F	T cruzi growth-1 123 (no result: IDH1 R132H inh) | T cruzi growth-2 97 | T cruzi growth-3 inactive | NIH3T3 tox inactive | 3T3 cytotox 2 38
C[C@@H]1CN([C@H](C)CO)S(=O)(=O)c2ccc(C#CC3CCCC3)cc2O[C@H]1CN(C)Cc1cccnc1	T cruzi growth-1 97.1, Pf Dd2 growth -81.7 (no result: IDH1 R132H inh) | T cruzi growth-2 inactive | T cruzi growth-3 inconclusive | NIH3T3 tox inactive | 3T3 cytotox 2 104.6
CN(C)CCCNC(=O)C[C@H]1CC[C@@H]2[C@H](COC[C@H](O)CN2CC2CCCC2)O1	T cruzi growth-1 inconclusive (no result: IDH1 R132H inh, Pf Dd2 growth) | T cruzi growth-2 inactive | T cruzi growth-3 inactive | NIH3T3 tox inactive | 3T3 cytotox 2 inactive
CC(=O)N(C)C[C@@H]1[C@@H](c2ccc(-c3ccccc3)cc2)[C@H](CO)N1C(=O)C1CC1	none (no result: IDH1 R132H inh)
O=C(C[C@@H]1C=C[C@H](NC(=O)c2ccncc2)[C@H](CO)O1)NCC1CC1	none
Cc1ccc(S(=O)(=O)N2CC[C@@H]3[C@@H](CO)Nc4ccc(C#Cc5ccccc5F)cc4[C@@H]32)cc1	T cruzi growth-1 102 (no result: IDH1 R132H inh) | T cruzi growth-2 97 | T cruzi growth-3 102 | NIH3T3 tox inactive | 3T3 cytotox 2 inactive
CCCNC(=O)N1CC2(CCN(S(=O)(=O)c3ccccc3)CC2)c2c(n(C)c3cc(OC)ccc23)[C@@H]1CO	none (no result: IDH1 R132H inh, T cruzi growth-1)
Cc1ccc(CN2CC(=O)N3[C@H](CO)[C@H](c4ccc(-c5ccccc5F)cc4)[C@@H]3C2)cc1	none (no result: IDH1 R132H inh, T cruzi growth-1)
C[C@@H]1CCCCO[C@H](CN(C)Cc2ccccc2)[C@@H](C)CN([C@@H](C)CO)C(=O)c2cc(NC(=O)c3ccncc3)ccc2O1	T cruzi growth-1 98 | T cruzi growth-2 inactive | T cruzi growth-3 inactive | NIH3T3 tox inactive | 3T3 cytotox 2 inactive
N#C[C@H]1[C@@H](c2ccc(C#Cc3cccc(F)c3)cc2)[C@H](CO)N1C(=O)C1CC1	T cruzi growth-1 98 (no result: IDH1 R132H inh) | T cruzi growth-2 100 | T cruzi growth-3 100 | NIH3T3 tox 39 | 3T3 cytotox 2 95
COc1cccc(S(=O)(=O)N(C)C[C@@H]2Oc3ncc(C#CCN(C)C)cc3C(=O)N([C@H](C)CO)C[C@H]2C)c1	T cruzi growth-1 96.0! (no result: IDH1 R132H inh) | T cruzi growth-2 inconclusive | T cruzi growth-3 inactive | NIH3T3 tox inactive | 3T3 cytotox 2 inactive
COc1ccc(CN(C)C[C@@H]2OCCCC[C@H](C)Oc3ccc(NC(=O)Nc4ccc(OC)cc4)cc3C(=O)N([C@H](C)CO)C[C@H]2C)cc1	none (no result: GASC1 inh, IDH1 R132H inh)
Cc1ccc(S(=O)(=O)Nc2ccc3c(c2)C(=O)N([C@@H](C)CO)C[C@@H](C)[C@H](CN(C)S(=O)(=O)c2ccc(F)cc2)OCCCC[C@@H](C)O3)cc1	T cruzi growth-1 103 (no result: IDH1 R132H inh) | T cruzi growth-2 106 | T cruzi growth-3 inactive | NIH3T3 tox inactive | 3T3 cytotox 2 inactive
COc1cccc(C#Cc2ccc([C@@H]3[C@H](C#N)N(C(=O)C4CCCC4)[C@H]3CO)cc2)c1	none (no result: IDH1 R132H inh, T cruzi growth-1)
COc1ccc2c3c(n(C)c2c1)[C@@H](CO)N(C(=O)CN(C)C)CC31CCN(C(=O)C2CCC2)CC1	none (no result: IDH1 R132H inh, T cruzi growth-1)
O=S(=O)(c1ccccc1F)N1CC[C@H]2[C@H](CO)Nc3ccc(-c4ccc(F)cc4)cc3[C@H]21	none (no result: IDH1 R132H inh)
C[C@@H]1CN([C@@H](C)CO)C(=O)c2cc(C#CCc3ccccc3)cnc2O[C@H]1CN(C)Cc1cccc(F)c1	T cruzi growth-1 96.6 | T cruzi growth-2 110.6 | T cruzi growth-3 inactive | NIH3T3 tox inactive | 3T3 cytotox 2 104.5
